The source made the active and inactive calls. The calls are words filed in the database; no cut-off is given here.
How the values were obtained:
[1] = Cytotoxicity against human SupT1 cells assessed as decrease in cell viability after 48 hrs by CCK-8 assay; assay type: cell-based, SUP-T1
[2] = system: Human immunodeficiency virus 1; assay: Antiviral activity against VSV-G pseudotyped HIV1 infected in human SupT1 cells at 100 uM after 48 hrs by luciferase reporter gene assay relative to control; assay type: functional; settings: for inhibition at 100 µM: Human immunodeficiency virus 1, SUP-T1, 48 h
How it was run: (§1)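 VSV-G pseudotyped HIV-1 (pNL-Luc-E plus pHIT/G) was made by […] (2 × 105), harvested at 48 h through a 0.45 μm filter, and quantified by p24 ELISA. […] Compounds were screened at 100 μM; IC50 was determined for those above 60% inhibition.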

[3] = system: Human immunodeficiency virus 1; assay: Antiviral activity against VSV-G pseudotyped HIV1 infected in human SupT1 cells after 48 hrs by luciferase reporter gene assay; assay type: functional, organism-based; settings: Human immunodeficiency virus 1, SUP-T1, 48 h; how it was run: as §1

| SMILES | CC50 at 48 h [1] [µM] | inhibition at 100 µM [2] [%] | IC50 [3] [µM] | inhibition [2] |
| --- | --- | --- | --- | --- |
| COc1cc(/C=C2\OC(=O)C(c3ccc(O)cc3)=C2O)cc(O)c1O | > 100 | 69.8 | 78.3 | – |
| C/C(=C\CC/C(C)=C/C[C@]1(O)C(=O)c2c(O)cc(C)c3c(O)c(C)c(O)c(c23)C1=O)CC/C=C(\CO)CC[C@@H](O)C(C)(C)O | > 100 | 98.6 | 22.1 | – |
| COC(=O)c1cc(O)cc(OC)c1Oc1c(Cl)c(C)c(Cl)c(O)c1C(=O)O | – | – | – | inactive |
| Cc1c(O)c(O)c2c(c1C=O)[C@@H]1O[C@H](O2)c2c(C)c(O)c(O)c(O)c2C1=O | > 100 | 99.9 | 6.6 | – |
| O=C1O[C@H](Cc2ccc(O)cc2)C(c2ccc(O)cc2)=C1O | > 100 | 62.2 | 54.2 | – |
| C[C@H]1/C=C/OC(=O)O[C@@]23C(=O)N[C@@H](Cc4ccccc4)[C@@H]2[C@H](C)[C@@]2(C)OC2[C@@H]3/C=C/C[C@H](C)C1=O (stereo partly drawn) | – | 54.3 | – | – |
| CC1=C(C)[C@H]2[C@H](Cc3ccccc3)NC(=O)[C@@]2(O)[C@@H](/C=C/C[C@H](C)C(=O)[C@H](C)O)[C@@H]1O [CYTOCHALASIN Z13] | – | 44.9 | – | – |
| COC(=O)[C@@]1(Cc2ccc(O)c(C[C@@H](O)C(C)(C)O)c2)OC(=O)C(OC)=C1c1ccc(O)cc1 | 94.3 | 64.3 | 82.3 | – |
| C/C1=C\CC(=O)O[C@@]23C(=O)N[C@@H](Cc4ccccc4)[C@@H]2[C@H](C)[C@@]2(C)O[C@H]2[C@@H]3/C=C/C[C@H](C)C1=O | 98.6 | 81.5 | 41.6 | – |
| O=C1O/C(=C\c2ccc(O)c(O)c2)C(O)=C1c1ccc(O)cc1 | > 100 | 72.3 | 40 | – |
| O=C1O/C(=C\c2ccc(O)cc2)C(O)=C1c1ccc(O)c(O)c1 | > 100 | 74.8 | 72.4 | – |
| Nc1ccn([C@@H]2CS[C@H](CO)O2)c(=O)n1 [LAMIVUDINE] | – | – | 0.1 | – |
| COC(=O)[C@@]1(Cc2ccc3c(c2)C[C@H](O)C(C)(C)O3)OC(=O)C(OC)=C1c1ccc(O)cc1 | 93 | 84.8 | 48 | – |
| C=C1[C@@H](C)[C@H]2[C@H](Cc3ccccc3)NC(=O)[C@]23OC(=O)/C=C/[C@H](C)[C@H](O)[C@@H](C)C/C=C/[C@H]3[C@@H]1O | 95.1 | 100 | 25.8 | – |
| CC1=C(C)[C@H]2[C@H](Cc3ccccc3)NC(=O)[C@]23OC(=O)/C=C/[C@H](C)[C@H](O)[C@@H](C)C/C=C/[C@H]3[C@@H]1O | > 100 | 100 | 9.2 | – |
| COc1cc(/C=C2\OC(=O)C(c3ccc(O)cc3)=C2O)ccc1O | – | – | – | inactive |
| C/C(=C\CC/C(C)=C/C[C@]1(O)C(=O)c2c(O)cc(C)c3c(O)c(C)c(O)c(c23)C1=O)CC/C=C(/CC[C@@H](O)C(C)(C)O)C(=O)O | – | 48.1 | – | – |
| COC(=O)[C@]1(Cc2ccc(O)cc2)OC(=O)C(OC)=C1c1ccc(O)cc1 | > 100 | 68.7 | 74.8 | – |

| SMILES | CC50 at 48 h [1] [µM] | inhibition at 100 µM [2] [%] | IC50 [3] [µM] | inhibition [2] |
| --- | --- | --- | --- | --- |
| COC(=O)[C@]1(Cc2ccc(O)cc2)OC(=O)C(O)=C1c1ccc(O)cc1 | > 100 | 60.8 | 84.5 | – |
| COC(=O)c1cc(O)cc(OC)c1Oc1cc(C)cc(O)c1C(=O)O [ASTERRIC ACID] | – | 8.53 | – | – |
| COC(=O)[C@@]1(Cc2ccc(O)c(C[C@H](O)C(C)(C)O)c2)OC(=O)C(OC)=C1c1ccc(O)cc1 | > 100 | 73.4 | 67.2 | – |
| Cc1c(O)c(O)c(O)c(C=O)c1-c1cc2c(C=O)c(C)c(O)c(O)c2o1 | > 100 | 94.7 | 20.2 | – |
| COC(OC)C1CCC(C(C)(C)O)OC1CC/C(C)=C/CC/C(C)=C/C[C@]1(O)C(=O)c2c(O)cc(C)c3c(O)c(C)c(O)c(c23)C1=O (stereo partly drawn) | > 100 | 99.8 | 2.4 | – |
| COC(=O)c1cc(O)cc(OC)c1C(=O)c1c(O)cc(C)cc1O [SULOCHRIN] | – | 53.8 | – | – |
| Cc1c(O)c(O)c(O)c2c1COC2 | 91.4 | 90.8 | 49.3 | – |
| COc1cc(/C=C2\OC(=O)C(c3ccc(O)cc3)=C2O)cc(OC)c1O | > 100 | 52.3 | 43.7 | – |
| COC(=O)c1cc(O)cc(OC)c1C(=O)c1c(O)c(Cl)c(C)c(Cl)c1O [DIHYDROGEODIN] | > 100 | 91.1 | 56.3 | – |
| C/C(=C\CC/C(C)=C/C[C@]1(O)C(=O)c2c(O)cc(C)c3c(O)c(C)c(O)c(c23)C1=O)CC/C=C(\CC[C@@H](O)C(C)(C)O)C(=O)O | 78.6 | 96.8 | 32.6 | – |
| CC1=C(C)[C@H]2[C@H](Cc3ccccc3)NC(=O)[C@]23OC(=O)C/C=C(/C)C(=O)[C@@H](C)C/C=C/[C@H]3[C@@H]1O | 70.8 | 79.5 | 28.9 | – |
| CC1=C(C)[C@H]2[C@H](Cc3ccccc3)NC(=O)[C@]23OC(=O)/C=C/[C@@](C)(O)C[C@@H](C)C/C=C/[C@H]3[C@@H]1O [CYTOCHALASIN Z9] | > 100 | 98.7 | 14.4 | – |
| COc1cc(O)cc(C(=O)O)c1Oc1cc(C)cc(O)c1C(=O)O | – | 25.5 | – | – |
| CC(C)=CCC/C(=C/CC/C(C)=C/CC/C(C)=C/C[C@]1(O)C(=O)c2c(O)cc(C)c3c(O)c(C)c(O)c(c23)C1=O)CO | > 100 | 100 | 4.5 | – |
| O=C1Nc2ccc(Cl)cc2[C@@](C#CC2CC2)(C(F)(F)F)O1 [EFAVIRENZ] | – | – | 0.0004 | – |
| COC1=C(c2ccc(O)cc2)[C@@H](Cc2ccc(O)cc2)OC1=O | 96.5 | 72.8 | 68.7 | – |
| O=C1O/C(=C\c2ccc(O)cc2)C(O)=C1c1ccc(O)cc1 | – | – | – | inactive |

Source: ChEMBL document CHEMBL4130477, “Metabolites from the Plant Endophytic Fungus Aspergillus sp. CPCC 400735 and Their Anti-HIV Activities” (J Nat Prod, 2017)
